Screening data (PubChem BioAssay)
This is a sample that favours compounds with a hit; in the whole collection about 1.1% have one here.
DTT redox prof: compounds producing H2O2 with reducing agent – biochemical, NIH compound library profiling, artefact control for MLSCN library redox annotation, primary screen. DTT-dependent redox cycling H2O2, phenol red/HRP absorbance; 100% = 100 µM peroxide control, 0% = buffer. activation, % at 10 µM. 200,000 compounds, 0.03% hits;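 active means activation of at least 50% relative to the plate's high and low controls in the primary single-dose screen; inactive means activation below 50%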;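 further: compound incubated with DTT at 0.8 mM final as the reducing agent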
Diaph inh CS: counter-screen for diaphorase-based assays: diaphorase inhibitors and chemical oxidizers. diaphorase resazurin-to-resorufin fluorescence, NADH, 16 min; bacterial (C. kluyveri) enzyme, not human. 190,000 compounds, 0.69% hits. inhibition, % at 20 µM;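 active means primary screen inhibition at 20 µM above a set limit, cut at about 50% in these data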;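 further: plate controls were DMSO with full reaction for no effect and wells lacking NADH for full effect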
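Test system: bacterial diaphorase enzyme (C. kluyveri); Quantity: 0.14 U/mL diaphorase, enzyme working solution; Times: reaction incubation of 16 min at room temperature; Measured by: fluorescence of resorufin formed from resazurin, Ex 544/Em 590 nm; Benchmarks: positive control minus NADH, DMSO neutral control.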
PMI act hi M6P: PMI (human) activation, high substrate; coupled PMI enzyme assay, resazurin fluorescence, 20 min; hits give high values; 1 = untreated enzyme, 0 = substrate-free blank; activation factor at 20 µM; 190,000 compounds, 0.34% hits; AID 1216;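 active means activation factor of 2 or more at 20 µM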
Target sequence (P34949 whole entry, looked up): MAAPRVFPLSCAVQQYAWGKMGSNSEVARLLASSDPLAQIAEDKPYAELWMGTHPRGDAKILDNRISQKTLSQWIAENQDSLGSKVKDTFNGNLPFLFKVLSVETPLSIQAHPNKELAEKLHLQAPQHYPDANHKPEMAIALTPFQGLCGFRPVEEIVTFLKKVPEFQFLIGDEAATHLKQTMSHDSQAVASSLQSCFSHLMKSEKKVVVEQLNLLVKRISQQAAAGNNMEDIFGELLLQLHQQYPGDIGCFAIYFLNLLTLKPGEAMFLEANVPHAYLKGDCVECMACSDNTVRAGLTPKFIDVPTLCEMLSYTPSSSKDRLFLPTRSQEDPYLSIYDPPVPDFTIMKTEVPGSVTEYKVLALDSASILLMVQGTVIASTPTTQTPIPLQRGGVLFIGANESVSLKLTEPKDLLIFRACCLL
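Material: human phosphomannose isomerase with PGI, G6PDH, diaphorase coupling enzymes / Reagent: Man-6-P substrate 1.0 mM / Dosing: single compound dose of 20 µM, 1% DMSO final / Incubation: enzyme reaction with compound 20 min at room temperature / Signal: resorufin fluorescence (Ex 544/Em 590 nm) from resazurin via diaphorase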
PMI act: phosphomannose isomerase (human) activation; P34949; purified human PMI, coupled resazurin fluorescence, 20 min; hits give high values; 1 = vehicle control, 0 substrate-free wells; activation factor at 20 µM; 190,000 compounds, 0.005% hits; AID 1214;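 active means activation factor of 2 or more at 20 µM, relative to plate controls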
Diaph act CS: diaphorase activation or chemical reduction counter-screen. 190,000 compounds, 0.005% hits. Diaphorase/resazurin coupled assay, resorufin fluorescence, 16 min; hits give high values; 1 = vehicle wells, 0 = NADH-free wells. activation factor at 20 µM. AID 1229;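 active means diaphorase activity raised at least twofold by the compound at 20 µM; inactive means activation factor below 2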
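Material: purified diaphorase enzyme from Clostridium kluyveri; Also added: 0.114 mM NADH and 0.1 mM resazurin, final amounts; Doses: single compound dose of 20 µM, 1% DMSO final; Times: 16 min enzyme reaction, ambient temperature; Detection: resorufin fluorescence, excitation 544 nm, emission 590 nm; Measure: increased resorufin signal from activators or reducing compounds.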
G6PDH CS: counter-screen for G6PDH assay hits: L. mesenteroides G6PDH inhibition | Purified L. mesenteroides G6PDH, diaphorase/resazurin coupled fluorescence, 45 min | inhibition, % at 5 µM | 200,000 compounds, 0.12% hits | AID 1020; in the data active means inhibition above about 50%
Starred values were filed as active, the others as inactive; nt = not tested or not shown.

SMILES	DTT redox prof	Diaph inh CS	PMI act hi M6P	PMI act	Diaph act CS	G6PDH CS
Cc1ccc(N/N=C/c2c(O)n(-c3ccccc3)c(=O)[nH]c2=O)cc1	0	18	2.5*	1.6	0.8	6
O=C1C=Cc2ccccc2C1=O	2	78*	0.2	0.2	0.2	62*
O=C(O)c1cccc2c1NC(C(=O)O)C1CC(Sc3ccccc3[N+](=O)[O-])C(Cl)C21 (stereo not given)	12	93*	1.3	1.2	0.1	1
Cc1ccc(/C=C2/C(=O)NC(=O)N(CCc3ccc(F)cc3)C2=O)o1	1	11	1.1	1	0.9	9
CCn1nc(-c2cccs2)nc2c(=O)n(C)c(=O)nc1-2	nt	-84	0.9	0.9	1.8	58*
CN[C@@H]1C[C@@H](c2ccc(Cl)c(Cl)c2)c2ccccc21	nt	72*	1	0.9	0.3	9
CCOC(=O)c1cc(CC)sc1/N=C/c1c(O)[nH]c(=S)[nH]c1=O	0	1	1.8	1.4	1	-8
CCC(C)N1C(=O)NC(=O)C2(Cc3c(ccc4ccccc34)N(C)C2)C1=O (stereo not given)	0	74*	0.3	1.1	0.3	41
O=C1/C(=C\c2cc3c(cc2Br)OCO3)N2CCC1CC2	0	2	0.8	1	1	15
Cc1ccc(/C=C2\C(=O)NC(=S)N(c3ccccc3F)C2=O)s1	0	14	1.6	1.2	0.9	-1
Fc1ccccc1CCNCc1cccc(Cl)c1Cl	-4	13	0.9	0.9	0.9	1
CCNc1ccc(P(=S)(N(C)C)N(C)C)cc1	2	13	0.9	0.8	0.9	1
Nc1ccccc1C(=O)OCC(=O)Nc1ccc(Br)cc1F	-5	2	1	1	1	2
Cc1ccc(/C=C2\C(=O)NC(=S)N(c3ccc(F)cc3)C2=O)s1	0	3	2.1*	1.6	1	3
COc1ccc(CCNC(=O)c2c(N)n(CCN3CCOCC3)c3nc4ccccc4nc23)cc1OC	2	51*	1	1	0.5	2
O=C1NS(=O)c2cc([N+](=O)[O-])cc([N+](=O)[O-])c21 (stereo not given)	0	5	2*	1.6	0.9	13
COc1cc(CN2CCCC(C(=O)c3sccc3C)C2)cc(OC)c1O (stereo not given)	0	25	0.3	0.7	0.7	57*
O=C(N/N=C1/CN2CCC1CC2)c1cccc(O)c1	0	28	1.1	1	0.7	5
CN1C(=O)NC(=O)[C@]2(Cc3ccccc3N3CCN(c4ccccc4)CC32)C1=O (stereo not given in full)	-2	11	2.1*	1.7	0.9	0
O=C1NC(=S)N(Cc2ccco2)C(=O)/C1=C\c1cccs1	-1	90*	1.2	1.3	0.1	17
CC(=O)NC(Cc1ccc(N(CCCl)CCCl)cc1)C(=O)NC(CC(C)C)C(=O)O (stereo not given)	0	2	2*	1.7	1	10
CN1CCN(c2nc(Cl)ncc2F)CC1	-1	3	0.9	1	1	8
CC(=O)c1c(C)n(C2CCCCC2)c2ccc(O)cc12	1	50*	0.8	0.9	0.5	9
O=C1NC(=O)N(CCc2ccc(F)cc2)C(=O)/C1=C/c1ccco1	0	9	2*	1.6	0.9	16
CC1CCN(CC(=O)c2ccccc2Cl)CC1	1	8	2*	1.5	0.9	-8
SMILES	DTT redox prof	Diaph inh CS	PMI act hi M6P	PMI act	Diaph act CS	G6PDH CS
O=C1NC(=O)[C@]2(Cc3ccccc3N3CCN(c4ccccc4)CC32)C(=O)N1c1ccccc1 (stereo not given in full)	-1	14	2.1*	1.7	0.9	4
CN1C(=O)NC(=O)C2(Cc3ccccc3N3CCOCC32)C1=O (stereo not given)	-4	16	0.9	0.9	0.8	5
CC(NCc1ccc(Cl)c(Cl)c1)C(O)c1ccccc1 (stereo not given)	0	6	1	1	0.9	1
Oc1ccccc1/C=N/NP(=S)(c1ccccc1)c1ccccc1	-1	4	0.9	0.9	1	2
COc1ccc(CCn2c(O)c(C=NCCCO)c(=O)[nH]c2=O)cc1OC	2	-8	1.1	1	1.1	2
NC1=NC(=O)C(c2ccccc2)O1 (stereo not given)	nt	-3	1.1	1	1	2
CCOC(=O)c1cc(CC)sc1/N=C/C1C(=O)NC(=S)NC1=O	-1	13	2.3*	1.8	0.9	6
Oc1ccc(/C=N/NP(=S)(c2ccccc2)c2ccccc2)cc1O	-1	58*	0.4	0.4	0.4	15
CN(C)C=C1C(=O)N(C2CCCCC2)C(=O)N(C2CCCCC2)C1=O	-1	25	1	1	0.8	3
N[C@@H](Cc1c[nH]c2ccccc12)c1nnc(SCc2ccc(Cl)cc2)o1	2	32	0.9	0.9	0.7	12
O=C1NC(=O)[C@]2(Cc3ccccc3N3CCN(c4ccccc4)CC32)C(=O)N1Cc1ccccc1 (stereo not given in full)	0	19	2.1*	1.6	0.8	5
Cc1nccn1Cc1ccc(Cl)nc1	1	-15	1.1	1.2	1.1	0
COc1ccc2c(c1)CC1(CN2C)C(=O)NC(=O)N(CCc2ccccc2)C1=O (stereo not given)	1	37	0.7	1	0.6	7
COCCCN1CCN(c2nnc3n2-c2sc(Br)cc2C(c2ccccc2Cl)=NC3)CC1	9	8	0.9	1	0.9	7
CCOP(=O)(OCC)C(NC(=O)C(C)C)C(Cl)(Cl)Cl (stereo not given)	-4	5	1.1	1	1	7
CCC(CC)C(=O)NC1CCSC1=O (stereo not given)	0	8	1.1	1	0.9	-3
CC(=O)c1ccc2c(c1)C1C(Cl)C(Sc3ccccc3[N+](=O)[O-])CC1C(C(=O)O)N2 (stereo not given)	3	66*	1.5	1.1	0.3	-14
CCOc1cccc(OCC)c2c(C)[n+](CC3CCCO3)c(C)c1-2 (stereo not given)	1	31	2*	1.6	0.7	12
CC(=O)NC(Cc1ccc(N(CCCl)CCCl)cc1)C(=O)NCC(=O)NCC(=O)O (stereo not given)	0	-17	1	1.2	1.2	12
